According to ChEMBL document CHEMBL3102781, “Synthesis and activity of substituted heteroaromatics as positive allosteric modulators for α4β2α5 nicotinic acetylcholine receptors” (Bioorg Med Chem Lett, 2014):
Active and inactive are the calls of the source. The calls are words filed in the database; no cut-off is given here.

Tests used:
[1] = molecular target: T1, Nicotinic acetylcholine receptor alpha4/beta2/alpha5 (Homo sapiens) (UniProt P17787+P43681+P30532); assay: Positive allosteric modulation of human alpha4beta2alpha5 nACHR expressed in HEK-tsA201 cells assessed as potentiation of nicotine-induced current at 1 uM preincubated for 15 mins followed by nicotine-treatment by fluorometric analysis; type: cell-based
Outline: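 In human α4β2α5 AChR HEK tsA201 cells (200,000/well, 20 h at 29 °C before testing), compound was added 15 min before nicotine. Potentiation of the nicotine response was read by membrane-potential fluorescence on a FLEXstation, with 3–4 wells averaged per point.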

[2] = molecular target: T1, Nicotinic acetylcholine receptor alpha4/beta2/alpha5 (Homo sapiens); assay: Agonist activity at human alpha4beta2alpha5 nACHR expressed in HEK-tsA201 cells by fluorometric analysis; type: cell-based
[3] = Drug uptake in mouse brain at 10 mg/kg, ip after 2 hrs; type: ADME, organism-based; parameters: dose 10 mg/kg, route intraperitoneal; conditions: read-out: Drug uptake
Outline: (§1)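 Mice were given 10 mg/kg by intraperitoneal injection. Plasma and brain drug levels were measured 2 h after dosing.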

[4] = Half life in mouse at 1 mg/kg, iv and 2 mg/kg, po; type: ADME, organism-based; conditions: in vivo
Outline: (§2)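 Mouse pharmacokinetics. Each compound was dosed 1 mg/kg IV and 2 mg/kg PO. From these the following were derived: clearance, half-life, PO AUC, PO Cmax, volume of distribution and oral bioavailability (F%).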

[5] = molecular target: T1, Nicotinic acetylcholine receptor alpha4/beta2/alpha5 (Homo sapiens); assay: Positive allosteric modulation of human alpha4beta2alpha5 nACHR expressed in HEK-tsA201 cells assessed as potentiation of nicotine-induced current preincubated for 15 mins followed by nicotine-treatment by fluorometric analysis relative to NS9283; type: cell-based
Outline: (§3)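 Human AChR subtypes were stably expressed in HEK tsA201 cells grown in DMEM with 10% FBS at 37 °C. Plating was 150,000/well for lines without α5 and 200,000/well for α5 lines, on poly-D-lysine plates. β2-containing lines were incubated 20 h at 29 °C before testing. Serial dilutions of compound were added 15 min before nicotine. Membrane-potential fluorescence was read on a FLEXstation, with 3–4 wells per point and a Hill equation fit.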

[6] = molecular target: Neuronal acetylcholine receptor; alpha3/beta2 (Homo sapiens) (UniProt P17787+P32297); assay: Positive allosteric modulation of human alpha3beta2 nACHR expressed in HEK-tsA201 cells assessed as potentiation of nicotine-induced current preincubated for 15 mins followed by nicotine-treatment by fluorometric analysis; type: cell-based; outline: as §3
[7] = Cmax in mouse at 2 mg/kg, po; type: ADME, organism-based; parameters: dose 2 mg/kg, route oral; conditions: in vivo; outline: as §2
[8] = molecular target: Nicotinic acetylcholine receptor alpha3/beta2/alpha5 (Homo sapiens) (UniProt P17787+P32297+P30532); assay: Positive allosteric modulation of human alpha3beta2alpha5 nACHR expressed in HEK-tsA201 cells assessed as potentiation of nicotine-induced current preincubated for 15 mins followed by nicotine-treatment by fluorometric analysis; type: cell-based; outline: as §3
[9] = Plasma concentration in mouse at 10 mg/kg, ip after 2 hrs; type: ADME, organism-based; parameters: dose 10 mg/kg, route intraperitoneal; outline: as §1
Mus musculus [10] = assay: Oral bioavailability in mouse at 2 mg/kg; type: ADME, organism-based; conditions: in vivo; outline: as §2
Mus musculus [11] = assay: AUC in mouse at 2 mg/kg, po; type: ADME, organism-based, Plasma; parameters: dose 2 mg/kg, route oral; conditions: in vivo; outline: as §2
[12] = molecular target: Nicotinic acetylcholine receptor alpha3/beta4/alpha5 (Homo sapiens) (UniProt P30926+P32297+P30532); assay: Positive allosteric modulation of human alpha3beta4alpha5 nACHR expressed in HEK-tsA201 cells assessed as potentiation of nicotine-induced current preincubated for 15 mins followed by nicotine-treatment by fluorometric analysis; type: cell-based; outline: as §3
[13] = molecular target: T2, Neuronal acetylcholine receptor; alpha4/beta2 (Homo sapiens, UniProt P17787+P43681); assay: Positive allosteric modulation of human alpha4beta2 nACHR expressed in HEK-tsA201 cells assessed as potentiation of nicotine-induced current preincubated for 15 mins followed by nicotine-treatment by fluorometric analysis; type: cell-based; outline: as §3
T2 sequence (P17787 whole entry): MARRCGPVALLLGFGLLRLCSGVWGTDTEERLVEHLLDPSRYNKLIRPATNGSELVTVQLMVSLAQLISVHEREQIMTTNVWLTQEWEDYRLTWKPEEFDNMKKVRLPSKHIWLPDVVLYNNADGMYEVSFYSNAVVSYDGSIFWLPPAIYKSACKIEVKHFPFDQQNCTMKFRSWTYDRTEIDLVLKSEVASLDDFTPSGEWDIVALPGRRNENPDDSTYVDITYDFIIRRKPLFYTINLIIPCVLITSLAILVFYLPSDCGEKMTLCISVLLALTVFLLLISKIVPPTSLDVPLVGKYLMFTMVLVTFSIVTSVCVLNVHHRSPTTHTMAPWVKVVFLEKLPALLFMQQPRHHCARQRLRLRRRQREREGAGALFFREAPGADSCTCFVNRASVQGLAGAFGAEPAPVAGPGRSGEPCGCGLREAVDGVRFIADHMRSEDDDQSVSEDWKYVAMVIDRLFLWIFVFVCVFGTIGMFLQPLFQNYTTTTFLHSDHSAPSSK
T2 sequence (P43681 whole entry): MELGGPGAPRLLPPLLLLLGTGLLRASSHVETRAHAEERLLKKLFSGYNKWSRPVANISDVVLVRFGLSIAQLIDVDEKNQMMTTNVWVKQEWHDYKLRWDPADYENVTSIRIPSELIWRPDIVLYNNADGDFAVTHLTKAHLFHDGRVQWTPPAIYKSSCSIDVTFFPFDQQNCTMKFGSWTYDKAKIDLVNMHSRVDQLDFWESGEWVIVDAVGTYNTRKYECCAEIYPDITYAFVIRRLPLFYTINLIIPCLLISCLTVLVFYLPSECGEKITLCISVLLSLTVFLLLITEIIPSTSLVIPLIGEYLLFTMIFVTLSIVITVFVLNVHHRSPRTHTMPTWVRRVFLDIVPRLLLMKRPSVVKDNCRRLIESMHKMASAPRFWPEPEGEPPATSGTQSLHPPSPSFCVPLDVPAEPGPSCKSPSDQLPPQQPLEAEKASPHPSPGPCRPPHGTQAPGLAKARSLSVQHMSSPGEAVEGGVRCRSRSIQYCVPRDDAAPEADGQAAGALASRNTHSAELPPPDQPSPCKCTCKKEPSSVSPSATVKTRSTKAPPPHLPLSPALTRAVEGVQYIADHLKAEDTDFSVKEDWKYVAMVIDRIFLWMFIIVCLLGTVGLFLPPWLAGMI

[14] = molecular target: Nicotinic acetylcholine receptor alpha4/beta2/alpha5 (Homo sapiens, UniProt P17787+P30532+P43681); assay: Positive allosteric modulation of human alpha4beta2alpha5 nACHR expressed in HEK-tsA201 cells assessed as potentiation of nicotine-induced current preincubated for 15 mins followed by nicotine-treatment by fluorometric analysis; type: cell-based; outline: as §3
Chain of Nicotinic acetylcholine receptor alpha4/beta2/alpha5 (P17787 whole entry): as the sequence (P17787 whole entry) above
Chain of Nicotinic acetylcholine receptor alpha4/beta2/alpha5 (P43681 whole entry): as the sequence (P43681 whole entry) above
Chain of Nicotinic acetylcholine receptor alpha4/beta2/alpha5 (P30532 whole entry): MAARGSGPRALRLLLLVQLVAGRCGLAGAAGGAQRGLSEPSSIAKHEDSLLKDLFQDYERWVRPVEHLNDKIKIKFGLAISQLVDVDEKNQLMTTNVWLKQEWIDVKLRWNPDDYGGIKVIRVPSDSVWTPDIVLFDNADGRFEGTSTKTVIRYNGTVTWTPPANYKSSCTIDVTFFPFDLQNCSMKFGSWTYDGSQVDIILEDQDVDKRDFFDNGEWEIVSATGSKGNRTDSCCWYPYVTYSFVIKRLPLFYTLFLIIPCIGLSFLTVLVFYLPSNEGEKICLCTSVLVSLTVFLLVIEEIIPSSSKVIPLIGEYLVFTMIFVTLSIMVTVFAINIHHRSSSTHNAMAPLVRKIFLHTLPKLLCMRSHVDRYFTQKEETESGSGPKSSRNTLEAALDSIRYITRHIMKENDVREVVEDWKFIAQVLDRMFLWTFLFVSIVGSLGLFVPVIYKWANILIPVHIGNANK

Mus musculus [15] = assay: Volume of distribution in mouse at 1 mg/kg, iv and 2 mg/kg, po; type: ADME, organism-based; conditions: in vivo; outline: as §2
[16] = molecular target: Neuronal acetylcholine receptor; alpha3/beta4 (Homo sapiens) (UniProt P30926+P32297); assay: Positive allosteric modulation of human alpha3beta4 nACHR expressed in HEK-tsA201 cells assessed as potentiation of nicotine-induced current preincubated for 15 mins followed by nicotine-treatment by fluorometric analysis; type: cell-based; outline: as §3
[17] = molecular target: T2, Neuronal acetylcholine receptor; alpha4/beta2; assay: Positive allosteric modulation of alpha4beta2 nACHR (unknown origin); type: protein-complex assay

| Compound | Activity [1] | Activity [2] | also measured |
| --- | --- | --- | --- |
| N#Cc1cccc(-c2cn(-c3cccnc3)nn2)c1 | inactive | inactive | – |
| N#Cc1cccc(-n2nnc(-c3ccc(Cl)nc3)n2)c1 | inactive | inactive | – |
| N#Cc1cccc(-n2nnc(-c3cccnc3)n2)c1 | > 50% | inactive | concentration at 2 h [3]: 4.4 µM; half-life [4]: 54 min; Emax [5]: 2.5; Activity [6]: inactive; Cmax [7]: 4.1 µM; Activity [8]: inactive; concentration at 2 h [9]: 11 µM; F (Mus musculus [10]): 100%; AUC (Mus musculus [11]): 21 µM·h; Activity [12]: inactive; Activity [13]: Active; EC50 [14]: 2 µM; Vd (Mus musculus [15]): 2.7 L/kg; Activity [16]: inactive |
| N#Cc1cccc(-n2nnc(-c3cccnc3Cl)n2)c1 | inactive | inactive | – |
| N#Cc1cccc(-n2cc(-c3cccnc3)cn2)c1 | inactive | inactive | – |
| Fc1cccc(-c2nc(-c3cccnc3)no2)c1F | inactive | inactive | – |
| FC(F)(F)c1cccc(-c2nc(-c3cccnc3)no2)c1 | inactive | inactive | – |
| Cc1ccc(-n2nnc(-c3cccnc3)n2)cc1C#N | inactive | inactive | – |
| N#Cc1cccc(-c2nc(-c3ccncc3)no2)c1 | inactive | inactive | – |
| FC(F)(F)Oc1cccc(-c2nc(-c3cccnc3)no2)c1 | inactive | inactive | – |
| N#Cc1cccc(-c2ccn(-c3cccnc3)n2)c1 | inactive | inactive | – |
| N#Cc1cccc(-c2nnc(-c3cccnc3)[nH]2)c1 | inactive | inactive | – |
| COc1ccc(OC)c(-n2nnc(-c3cccnc3)n2)c1 | inactive | inactive | – |
| N#Cc1cccc(-n2nnc(-c3ccccc3)n2)c1 | inactive | inactive | – |
| N#Cc1cccc(-n2cnc(-c3cccnc3)n2)c1 | inactive | inactive | – |
| N#Cc1cccc(-c2ncn(-c3cccnc3)n2)c1 | inactive | inactive | – |
| Fc1ccc(-c2nc(-c3cccnc3)no2)cc1F | > 50% | inactive | Emax [5]: 1.2; EC50 [14]: 1.3 µM |
| Clc1ccc(-c2nc(-c3cccnc3)no2)cc1 | inactive | inactive | – |
| Clc1cc(Cl)cc(-n2nnc(-c3cccnc3)n2)c1 | inactive | inactive | – |
| N#Cc1cccc(-n2ccc(-c3cccnc3)n2)c1 | inactive | inactive | – |
| N#Cc1ccc(-n2nnc(-c3cccnc3)n2)cc1 | > 50% | inactive | Emax [5]: 0.96; EC50 [14]: 2.2 µM |
| N#Cc1cccc(-c2nc(-c3ccccn3)no2)c1 | inactive | inactive | – |
| Brc1cccc(-n2nnc(-c3cccnc3)n2)c1 | inactive | inactive | – |
| Fc1cccc(-c2nc(-c3cccnc3)no2)c1 | inactive | inactive | – |

| Compound | Activity [1] | Activity [2] | also measured |
| --- | --- | --- | --- |
| N#Cc1cccc(-n2nnc(-c3cnccc3Cl)n2)c1 | inactive | inactive | – |
| c1cncc(-c2nnn(-c3cccnc3)n2)c1 | > 50% | inactive | Emax [5]: 1.9; EC50 [14]: 0.7 µM |
| c1ccc(-c2nc(-c3cccnc3)no2)cc1 | inactive | inactive | – |
| N#Cc1cccc(-c2nc(-c3cccnc3)no2)c1 | > 50% | inactive | Activity [6]: inactive; EC50 [17]: 0.99 µM; Activity [8]: inactive; Activity [12]: inactive; Activity [13]: Active; EC50 [14]: 0.79 µM; Activity [16]: inactive |
| N#Cc1cccc(-n2cc(-c3cccnc3)nn2)c1 | inactive | inactive | – |
| O=[N+]([O-])c1ccccc1-c1nc(-c2cccnc2)no1 | inactive | inactive | – |
| N#Cc1cccc(-c2cn(-c3cccnc3)cn2)c1 | inactive | inactive | – |
| N#Cc1cccc(-n2nnc(-c3ccncc3)n2)c1 | inactive | inactive | – |
| N#Cc1cccc(-n2nnc(-c3ccccn3)n2)c1 | inactive | inactive | – |
| C[n+]1cccc(-c2noc(-c3cccc(C#N)c3)n2)c1 | inactive | inactive | – |
| O=[N+]([O-])c1ccc(-c2nc(-c3cccnc3)no2)cc1 | > 50% | inactive | Emax [5]: 0.81; EC50 [14]: 1.7 µM |
| Clc1ccccc1-n1nnc(-c2cccnc2)n1 | inactive | inactive | – |
| O=[N+]([O-])c1cccc(-c2nc(-c3cccnc3)no2)c1 | > 50% | inactive | Emax [5]: 1.2; EC50 [14]: 0.69 µM |
| COc1cc(OC)cc(-n2nnc(-c3cccnc3)n2)c1 | inactive | inactive | – |
| NC(=O)c1cccc(-n2nnc(-c3cccnc3)n2)c1 | inactive | inactive | – |
| COc1cccc(-c2nc(-c3cccnc3)no2)c1 | inactive | inactive | – |
| Clc1ccccc1-c1nc(-c2cccnc2)no1 | inactive | inactive | – |
| N#Cc1cccc(-c2nc(-c3ccccc3)no2)c1 | inactive | inactive | – |
| N#Cc1cccc(-n2cnc(-c3cccnc3)c2)c1 | inactive | inactive | – |
| Fc1ccc(-n2nnc(-c3cccnc3)n2)c(F)c1 | inactive | inactive | – |
| C[n+]1cccc(-c2nnn(-c3cccc(C#N)c3)n2)c1 | inactive | inactive | – |
| N#Cc1cccc(-n2nnc(-c3cncc(Cl)c3)n2)c1 | inactive | inactive | – |
| c1cncc(-c2noc(-c3cccnc3)n2)c1 | > 50% | inactive | Emax [5]: 0.98; EC50 [14]: 1 µM |
